Values after ≈ are worked out from the molar mass of the structure shown. Active and inactive are the calls of the source. The rule behind the calls is not given here. Peptide text beside a SMILES is read from it. * marks the point of attachment. βNA = c1ccc2cc(N*)ccc2c1
Tests used:
Escherichia coli [1] = experiment: Induction of outer membrane permeabilization in Escherichia coli ATCC 25922 assessed as increase in NPN uptake at 1.56 to 12.5 ug/ml incubated for 10 mins by fluorescence assay; format: functional, organism-based
Procedure, shortened: (§1)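 Log-phase cells grown in CAMH, washed, and resuspended in PBS to OD600 1.0. NPN added at 10 μM final for 10 min at room temperature. Compound (1/32–¼ MIC, DMSO vehicle) added, four replicates, then 10 min in the dark at room temperature. Fluorescence read at ex 350/em 420 nm. The 10-min average, minus vehicle wells, is the corrected value.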

Escherichia coli [2] = experiment: Potency index, ratio of potentiation of clarithromycin-induced antibacterial activity of PAbetaN to potentiation of clarithromycin-induced antibacterial activity of test compound against Escherichia coli ATCC 25922 assessed as fold reduction in clarithromycin MIC at 12.5 uM incubated for 24 hrs by spectrophotometric based assay; format: functional
Escherichia coli [3] = experiment: Induction of inner membrane permeabilization in Escherichia coli ATCC 25922 assessed as increase in propidium iodide uptake at 1.56 to 12.5 ug/ml by PI staining based flow cytometric analysis; format: functional, organism-based
Procedure, shortened: (§2)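 Flow cytometry. Log-phase cells grown in CAMH and diluted in PBS to 4 × 10^6 CFU/ml. Compound added at 1/32–¼ MIC (DMSO vehicle controls), in triplicate. Propidium iodide added at 50 μM final; 1 h in the dark at room temperature. Excitation 488 nm, emission 620/30 nm, 30,000 cells per sample. Result is percent PI-positive cells.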

Escherichia coli [4] = experiment: Potentiation of clarithromycin-induced antibacterial activity against Escherichia coli ATCC 25922 assessed as fold reduction in clarithromycin MIC at 12.5 ug/ml incubated for 24 hrs by spectrophotometric based assay
Escherichia coli [5] = experiment: Induction of outer membrane permeabilization in Escherichia coli ATCC 25922 assessed as increase in propidium iodide uptake at 1.56 to 12.5 ug/ml by propidium iodide staining based flow cytometric analysis; format: functional, organism-based; procedure, shortened: as §2
Escherichia coli [6] = experiment: Antibacterial activity against Escherichia coli ATCC 25922 incubated for 24 hrs by spectrophotometric based assay; format: functional; conditions: ATCC 25922, 24 h
Procedure, shortened: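 Intrinsic MIC by broth microdilution. Log-phase cells at 5 × 10^5 CFU/ml in cation-adjusted Mueller-Hinton broth with two-fold serial dilutions of test compound. Aerobic incubation 24 h at 37 °C, then OD600 read. MIC is the lowest concentration giving ≥90% growth inhibition versus drug-free controls.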

Escherichia coli [7] = experiment: Disruption of membrane potential in Escherichia coli ATCC 25922 at 12.5 ug/ml incubated fro 30 mins by DiOC2 probe based flow cytometric analysis; format: functional, organism-based
Procedure, shortened: (§3)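 Log-phase cells grown in CAMH, diluted in PBS to 2 × 10^6 CFU/ml, and treated with compound at ¼ MIC. Controls were DMSO vehicle and 2 μg/ml CCCP, with 0.2% DMSO in all tubes, in triplicate. DiOC2 added at 30 μM; 30 min in the dark at room temperature. Flow cytometry at 488 nm excitation, 10,000 cells. Red (620/30) to green (525/20) fluorescence ratio reported.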

[8] = tested on: Escherichia coli ATCC 25922; experiment: Inhibition of AcrAB-TolC efflux pump in Escherichia coli ATCC 25922 assessed as inhibition of Hoechst 33342 efflux at 1.56 to 12.5 ug/ml pre-incubated for 5 mins followed by glucose addition by Hoechst 33342 staining based fluorescence assay
Procedure, shortened: (§4)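 Overnight cells washed and resuspended in PBS + 1 mM MgCl2 to OD600 1.0. Energy depleted with 3.13 μM CCCP for 20 min at 37 °C. Loaded with 10 μM Hoechst 33342 for 20 min, then mixed with compound (1/32–¼ MIC, DMSO vehicle) and preincubated 5 min at 37 °C. Efflux started with 50 mM glucose. Fluorescence (ex 355/em 460 nm) read each minute for 40 min at 37 °C.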

Escherichia coli [9] = experiment: Induction of inner membrane permeabilization in Escherichia coli ATCC 25922 assessed as increase in propidium iodide uptake at 3.13 to 25 ug/ml by PI staining based flow cytometric analysis; format: functional, organism-based; procedure, shortened: as §2
Escherichia coli [10] = experiment: Disruption of membrane potential in Escherichia coli ATCC 25922 at 25 ug/ml incubated fro 30 mins by DiOC2 probe based flow cytometric analysis; format: functional, organism-based; procedure, shortened: as §3
[11] = tested on: Escherichia coli ATCC 25922; experiment: Inhibition of AcrAB-TolC efflux pump in Escherichia coli ATCC 25922 assessed as inhibition of Hoechst 33342 efflux at 3.13 to 25 ug/ml pre-incubated for 5 mins followed by glucose addition by Hoechst 33342 staining based fluorescence assay; procedure, shortened: as §4
Escherichia coli [12] = experiment: Induction of outer membrane permeabilization in Escherichia coli ATCC 25922 assessed as increase in NPN uptake at 3.13 to 25 ug/ml incubated for 10 mins by fluorescence assay; format: functional, organism-based; procedure, shortened: as §1
Escherichia coli [13] = experiment: Induction of outer membrane permeabilization in Escherichia coli ATCC 25922 assessed as increase in propidium iodide uptake at 3.13 to 25 ug/ml by PI staining based flow cytometric analysis; format: functional, organism-based; procedure, shortened: as §2
Escherichia coli [14] = experiment: Increase in membrane potential in Escherichia coli ATCC 25922 at 25 ug/ml incubated fro 30 mins by DiOC2 probe based flow cytometric analysis; format: functional, organism-based; procedure, shortened: as §3

SMILES	fold change (FC) (Escherichia coli [4])	MIC (Escherichia coli [6]) [mg/L]	other results
NCCC[C@H](N)CNC(=O)CC(CCc1ccccc1)CCc1ccccc1	512	50 (≈ 131 µM)	Activity (Escherichia coli [1]): Dose-dependent effect; Ratio (Escherichia coli [2]): 128; Activity (Escherichia coli [3]): Active; Activity (Escherichia coli [5]): Active; Activity (Escherichia coli [7]): inactive; inhibition [8]: Dose-dependent effect
NCCC[C@H](N)CNCC(CCc1ccccc1)CCc1ccccc1	128	100 (≈ 283 µM)	Activity (Escherichia coli [9]): Active; Activity (Escherichia coli [10]): inactive; inhibition [11]: Dose-dependent effect; Activity (Escherichia coli [12]): Dose-dependent effect; Ratio (Escherichia coli [2]): 32; Activity (Escherichia coli [13]): Active; Activity (Escherichia coli [14]): Active
CN[C@@H](CCCN)CNC(=O)C(CCc1ccccc1)CCc1ccccc1	1	> 200	–
NCC[C@H](N)CNC(=O)C(CCc1ccccc1)CCc1ccccc1	2	100 (≈ 283 µM)	–
CNCCC[C@H](N)CNC(=O)C(CCc1ccccc1)CCc1ccccc1	2	50 (≈ 131 µM)	–
NNCCC[C@H](N)CNC(=O)C(CCc1ccccc1)CCc1ccccc1	1	200 (≈ 523 µM)	–
N=C(N)NCCC[C@H](NC(=O)[C@@H](N)Cc1ccccc1)C(=O)Nc1ccc2ccccc2c1 [PABETAN] (H-Phe-Arg-βNA)	4	> 200	–
NCCC[C@H](N)CNC(=O)C(CCc1ccccc1)CCc1ccccc1	16	50 (≈ 136 µM)	–
NCCC[C@H](N)CNC(=O)CCc1ccccc1	1	> 200	–
NC[C@@H](N)CCCNC(=O)C(CCc1ccccc1)CCc1ccccc1	32	100 (≈ 272 µM)	–
NCC[C@H](N)CCNCC(CCc1ccccc1)CCc1ccccc1	64	50 (≈ 141 µM)	–
NCCC[C@H](N)CNC(=O)C(Cc1ccccc1)Cc1ccccc1	1	> 200	–
NCC[C@H](N)CCNC(=O)C(CCc1ccccc1)CCc1ccccc1	16	200 (≈ 544 µM)	–
NCCC[C@H](N)CNC(=O)CC(Cc1ccccc1)Cc1ccccc1	16	200 (≈ 566 µM)	–
CN(C[C@@H](N)CCCN)C(=O)C(CCc1ccccc1)CCc1ccccc1	1	> 200	–
CN(C)[C@@H](CCCN)CNC(=O)C(CCc1ccccc1)CCc1ccccc1	2	100 (≈ 253 µM)	–
N=C(N)NCCC[C@H](N)CNC(=O)C(CCc1ccccc1)CCc1ccccc1	4	> 200	–
CN(C)CCC[C@H](N)CNC(=O)C(CCc1ccccc1)CCc1ccccc1	2	200 (≈ 506 µM)	–
NC[C@@H](N)CCCNCC(CCc1ccccc1)CCc1ccccc1	32	100 (≈ 283 µM)	–
NCCC[C@H](N)CNC(=O)CC(c1ccccc1)c1ccccc1	1	> 200	–
NC[C@H](N)CNC(=O)C(CCc1ccccc1)CCc1ccccc1	16	200 (≈ 589 µM)	–
NCCC[C@H](N)CNC(=O)CCCc1ccccc1	1	> 200	–
NCCC[C@H](N)CNC(=O)C(c1ccccc1)c1ccccc1	2	> 200	–
NCCC[C@H](N)C(=O)NC(CCc1ccccc1)CCc1ccccc1	4	> 100	–
NCCC[C@@H](N)CNC(=O)C(CCc1ccccc1)CCc1ccccc1	16	50 (≈ 136 µM)	–

Reference: ChEMBL document CHEMBL4385623, “Advances in the structural studies of antibiotic potentiators against Escherichia coli” (2019)
